Measured values from ChEMBL document CHEMBL1135596, “Synthesis and evaluation of indenopyrazoles as cyclin-dependent kinase inhibitors. 2. Probing the indeno ring substituent pattern” (J Med Chem, 2002).

Tests used:
[1] = biological target: T1, Cyclin-dependent kinase 4/cyclin D1 (Homo sapiens, UniProt P11802); experiment: Compound was evaluated for 50% inhibition of Cyclin-dependent kinase 4-cyclin D1; assay type: protein-complex assay
Method in brief: (§1)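 CDK4/cyclin D1 from extracts of co-expressing cells; 50 mM Tris-HCl pH 7.6, 10 mM MgCl2, 10% DMSO, 1 mM DTT, 50 µM ATP with [γ-32P]ATP, 6 µg GST-Rb (Rb aa 378-928). Started with 4 units enzyme, 15 min at room temperature, stopped with EDTA/ATP buffer. Labeled GST-Rb captured on GSH-Sepharose and counted by scintillation. IC50 from fit of v/vo versus [I] with slope term.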

[2] = biological target: T2, Cyclin-dependent kinase 2/cyclin E (Homo sapiens, UniProt P24941); experiment: Compound was evaluated for inhibition of Cyclin-dependent kinase 2-cyclin E; assay type: protein-complex assay
Method in brief: (§2)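 CDK2/his-cyclin E in 50 mM Tris-HCl pH 7.6, 10 mM MgCl2, 10% DMSO, 1 mM DTT, 50 µM ATP, 0.05 µCi [γ-32P]ATP, 6 µM GST-Rb. Incubated at room temperature, stopped with cold PBS containing 100 mM EDTA, 10 mM ATP, BSA and NP40. 32P incorporation into Rb measured; IC50 by fit of v/vo to [I] with slope factor.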

[3] = system: AG1523; experiment: Toxicity tested against normal human fibroblast cell line (AG1523); assay type: functional, cell-based
Method in brief: (§3)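 Sulforhodamine B growth assay. HCT116 colon carcinoma or AG1523 normal fibroblasts were seeded in McCoy's 5A with 5% FBS, at a density allowing 3-5 doublings. Incubation was 5 days (HCT116) or 6 days (AG1523) at 37 °C, 5% CO2. Cells were fixed with cold TCA, stained with 0.4% SRB, and dye was dissolved in 10 mM Tris base; OD read at 570 nm.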

[4] = system: HCT-116; experiment: Toxicity tested against transformed human colon cancer cell line (HCT116); assay type: functional, cell-based; method in brief: as §3
[5] = system: HCT-116; experiment: Effect of serum protein binding on inhibition of transformed cell line(PB HCT116) proliferation; assay type: functional, cell-based; details: Homo sapiens
Method in brief: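 HCT116 cells were grown as in the SRB assay, with 45 mg/mL human serum albumin plus 1 mg/mL α1-acid glycoprotein added together with graded compound. Growth was read out by MTT: 1 mg/mL solution added, 4 h at 37 °C. Formazan was solubilized in 0.04 N HCl/isopropanol and absorbance read at 570 nm against a 630 nm reference.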

[6] = biological target: T2, Cyclin-dependent kinase 2/cyclin E; experiment: Inhibition of Cyclin-dependent kinase 2-cyclin E; assay type: protein-complex assay; method in brief: as §2
[7] = biological target: T1, Cyclin-dependent kinase 4/cyclin D1; experiment: Inhibition of Cyclin-dependent kinase 4-cyclin D1; assay type: protein-complex assay; method in brief: as §1

T1 sequence (P11802 whole entry, the tested form may be a part): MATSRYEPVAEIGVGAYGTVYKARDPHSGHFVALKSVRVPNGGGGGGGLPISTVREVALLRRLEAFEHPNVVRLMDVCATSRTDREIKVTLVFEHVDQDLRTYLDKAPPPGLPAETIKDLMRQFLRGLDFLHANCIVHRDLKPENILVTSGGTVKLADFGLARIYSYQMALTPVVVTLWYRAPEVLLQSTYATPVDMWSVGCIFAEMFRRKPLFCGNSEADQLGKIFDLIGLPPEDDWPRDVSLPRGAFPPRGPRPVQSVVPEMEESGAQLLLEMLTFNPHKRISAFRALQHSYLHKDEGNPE
T1 sequence (P24385 whole entry, further chain, the tested form may be a part): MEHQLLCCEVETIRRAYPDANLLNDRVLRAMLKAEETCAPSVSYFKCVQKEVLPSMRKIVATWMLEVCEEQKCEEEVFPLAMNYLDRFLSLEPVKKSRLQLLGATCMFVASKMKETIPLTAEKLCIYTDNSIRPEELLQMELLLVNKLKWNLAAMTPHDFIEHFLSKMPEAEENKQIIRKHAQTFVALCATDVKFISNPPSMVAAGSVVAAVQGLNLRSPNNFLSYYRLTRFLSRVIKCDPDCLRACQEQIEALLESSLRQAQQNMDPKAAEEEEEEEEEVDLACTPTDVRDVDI

Compound | IC50 [1] [nM] | IC50 [2] [nM] | IC50 [3] [nM] | IC50 [4] [nM] | IC50 [5] [nM] | IC50 [6] [nM] | IC50 [7] [nM]
COc1ccc(-c2[nH]nc3c2C(=O)c2c(NC(=O)CN)cccc2-3)cc1 | > 1400 | > 720 |  |  |  |  | 
COc1ccc(-c2[nH]nc3c2C(=O)c2c(NC(=O)CN4CCC(C(N)=O)CC4)cccc2-3)cc1 | 76 | 8 | 400 |  |  |  | 
COc1ccc(-c2[nH]nc3c2C(=O)c2c(NC(=O)NN4CCCC4)cccc2-3)cc1 | 12 | 15 |  |  |  |  | 
COc1ccc(-c2[nH]nc3c2C(=O)c2c(NC(=O)CN4CCNCC4)cccc2-3)cc1 | 113 | 33 |  |  |  |  | 
COc1ccc(-c2[nH]nc3c2C(=O)c2c(NC(=O)CN4CCCCC4)cccc2-3)cc1 | > 1000 | 185 |  |  |  |  | 
COc1ccc(-c2[nH]nc3c2C(=O)c2cc(Cl)c(Cl)cc2-3)cc1 | 55500 |  |  |  |  |  | 
COc1ccc(-c2c3c(nn2-c2ccccc2)-c2ccccc2C3=O)cc1 | > 200000 | > 280000 |  |  |  |  | 
COc1ccc(-c2[nH]nc3c2C(=O)c2c(NC(=O)CN4CCC(CN)CC4)cccc2-3)cc1 | 20 | 12 | 600 | 70 |  |  | 
COc1ccc(-c2[nH]nc3c2C(=O)c2cc(N)ccc2-3)cc1 | 108000 | 210000 |  |  |  |  | 
COc1ccc(-c2[nH]nc3c2C(=O)c2c(NC(=O)CN4CCSCC4)cccc2-3)cc1 | > 500 | 54 |  |  |  |  | 
COc1ccc(-c2[nH]nc3c2C(=O)c2c(NC(=O)CN4CCC(CO)CC4)cccc2-3)cc1 | 82 | 11 |  |  |  |  | 
COc1ccc(-c2[nH]nc3c2C(=O)c2c(NC(=O)CN4CCOCC4)cccc2-3)cc1 | 195 | 21 |  |  |  |  | 
COc1ccc(-c2[nH]nc3c2C(=O)c2c(NC(=O)NN4CCN(C)CC4)cccc2-3)cc1 | 9 | 12 | 85 | 15 |  |  | 
COc1ccc(-c2[nH]nc3c2C(=O)c2c(O)cccc2-3)cc1 | 20000 | 5200 |  |  |  |  | 
COc1ccc(-c2[nH]nc3c2C(=O)c2c(NC(=O)NN4CCOCC4)cccc2-3)cc1 | 12 | 18 | 950 | 20 | 622 |  | 
COc1ccc(-c2[nH]nc3c2C(=O)c2c(NC(=O)NN4CCCCC4)cccc2-3)cc1 | 12 | 22 |  |  |  |  | 
CCNCC(=O)Nc1cccc2c1C(=O)c1c-2n[nH]c1-c1ccc(OC)cc1 | 917 | 130 |  |  |  |  | 
COc1ccc(-c2[nH]nc3c2C(=O)c2cccnc2-3)cc1 | > 361000 |  |  |  |  |  | 

Compound | IC50 [1] [nM] | IC50 [2] [nM] | IC50 [3] [nM] | IC50 [4] [nM] | IC50 [5] [nM] | IC50 [6] [nM] | IC50 [7] [nM]
CCCCNC(=O)Nc1cccc2c1C(=O)c1c(-c3ccc(OC)cc3)n[nH]c1-2 | 780 | 84 |  |  |  |  | 
COc1ccc(-c2[nH]nc3c2C(=O)c2c(NC(=O)NCc4ccncc4)cccc2-3)cc1 | 1150 | 29 | > 24000 | 378 | > 58000 |  | 
COc1ccc(-c2[nH]nc3c2C(=O)c2c(NC(=O)NN(C)C)cccc2-3)cc1 |  |  | 385 | 28 | 1240 | 5 | 21
COc1ccc(CNC(=O)Nc2cccc3c2C(=O)c2c(-c4ccc(OC)cc4)n[nH]c2-3)cc1 | > 1100 | 180 |  |  |  |  | 
COc1ccc(-c2[nH]nc3c2C(=O)c2c(NC(N)=O)cccc2-3)cc1 | 66 | 7 | 413 | 57 | 3200 |  | 
CCN(CC)C(=O)Nc1cccc2c1C(=O)c1c(-c3ccc(OC)cc3)n[nH]c1-2 | > 1300 | > 1300 |  |  |  |  | 
COc1ccc(-c2[nH]nc3c2C(=O)c2cc(O)ccc2-3)cc1 | 21500 |  |  |  |  |  | 
COc1ccc(-c2[nH]nc3c2C(=O)c2ccncc2-3)cc1 | 34500 | 4700 |  |  |  |  | 
COc1ccc(-c2[nH]nc3c2C(=O)c2c(NC(=O)CN4CCN(C)CC4)cccc2-3)cc1 | 125 | 12 |  |  |  |  | 
COc1ccc(-c2[nH]nc3c2C(=O)c2c(NC(=O)CN4CCN(C(=N)N)CC4)cccc2-3)cc1 | 26 | 7 |  | > 900 |  |  | 
COc1ccc(-c2[nH]nc3c2C(=O)c2c(NC(=O)NCc4ccccc4)cccc2-3)cc1 | 307 | 95 |  |  |  |  | 
COc1ccc(-c2[nH]nc3c2C(=O)c2c(NC(=O)CN4CCN(C(N)=O)CC4)cccc2-3)cc1 | 64 | 8 | > 400 | 47 | > 5200 |  | 
COc1ccc(-c2[nH]nc3c2C(=O)c2c(N)cccc2-3)cc1 | 23000 | 8400 |  |  |  |  | 
COc1ccc(-c2[nH]nc3c2C(=O)c2c(NC(=O)Nc4ccccc4)cccc2-3)cc1 | 877 | 32 |  |  |  |  | 
COc1ccc(-c2[nH]nc3c2C(=O)c2c(NC(=O)CN(C)C)cccc2-3)cc1 | 900 | 44 |  |  |  |  | 
COc1ccc(-c2[nH]nc3c2C(=O)c2c(NC(=O)N(C)Cc4ccccc4)cccc2-3)cc1 | > 2300 | > 2300 |  |  |  |  | 
COc1ccc(-c2c3c(nn2C)-c2ccccc2C3=O)cc1 | > 340000 | > 340000 |  |  |  |  | 
